The list is not random: actives were taken first. Their share in the collection is about 2.9%.
Kir21 inh – Kir2.1 (mouse) channel inhibition; 310,000 compounds, 0.85% hits; HEK293-Kir2.1, FluxOR thallium flux fluorescence; hits give low values; P35561; B-score at 10 µM; AID 1672;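 active = fluorescence ratio B-score at or below minus 3 SD of library scores, with starting-brightness B-score within 2 SD, cut at about -4.2 in these data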;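 also: channel flux triggered by added potassium and thallium sulfate stimulus; B-score of peak minus minimum fluorescence over baseline after thallium stimulus; more negative B-score means stronger Kir2.1 block with less thallium influx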
TRPC6 act – mouse TRPC6 channel activation; Q61143; HEK293-TRPC6 membrane potential dye fluorescence; hits give high values; B-score at 10 µM; 310,000 compounds, 0.13% hits; AID 2550;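 active = B-score of the integrated fluorescence ratio above library mean plus 3 SD, and starting fluorescence ratio within library mean plus 5 SD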;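 also: higher score means more depolarization so channel activation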
Target sequence (Q61143 whole entry, looked up): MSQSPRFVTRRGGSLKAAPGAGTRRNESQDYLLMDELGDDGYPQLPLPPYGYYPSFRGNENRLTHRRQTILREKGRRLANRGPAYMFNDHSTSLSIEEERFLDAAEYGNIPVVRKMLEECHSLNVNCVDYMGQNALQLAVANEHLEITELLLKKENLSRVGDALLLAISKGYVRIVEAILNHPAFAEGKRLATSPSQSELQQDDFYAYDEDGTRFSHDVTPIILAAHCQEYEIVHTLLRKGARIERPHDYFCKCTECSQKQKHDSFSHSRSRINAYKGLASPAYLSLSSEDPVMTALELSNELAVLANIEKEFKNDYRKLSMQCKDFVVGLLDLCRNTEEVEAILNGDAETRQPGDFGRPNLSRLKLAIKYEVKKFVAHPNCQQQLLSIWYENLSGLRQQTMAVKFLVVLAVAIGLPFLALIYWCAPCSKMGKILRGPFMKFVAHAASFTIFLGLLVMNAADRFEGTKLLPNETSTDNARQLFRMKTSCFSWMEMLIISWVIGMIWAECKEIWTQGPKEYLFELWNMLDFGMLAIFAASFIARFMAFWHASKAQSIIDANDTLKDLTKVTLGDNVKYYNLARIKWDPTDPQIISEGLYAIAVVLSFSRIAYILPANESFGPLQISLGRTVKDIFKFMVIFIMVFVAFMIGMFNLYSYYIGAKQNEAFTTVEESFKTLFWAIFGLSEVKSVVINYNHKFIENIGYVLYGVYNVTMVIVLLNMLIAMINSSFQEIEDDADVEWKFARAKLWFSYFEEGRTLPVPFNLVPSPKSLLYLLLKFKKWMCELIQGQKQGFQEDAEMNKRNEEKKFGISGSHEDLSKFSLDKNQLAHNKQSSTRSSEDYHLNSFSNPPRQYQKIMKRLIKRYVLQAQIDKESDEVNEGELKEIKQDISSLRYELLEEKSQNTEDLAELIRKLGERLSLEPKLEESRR
TRPC4 PAM – allosteric potentiators of mouse TRPC4 channel | HEK293 TRPC4beta/mu-opioid, DAMGO EC20, Fluo-4 Ca2+ flux; hits give high values | B-score at 10 µM | 310,000 compounds, 0.42% hits | Q9QUQ5;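 active = B-score of calcium response area above 5 SD of library B-scores, with initial fluorescence ratio within 5 SD of library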;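 also: B-score of integrated fluorescence ratio over time as area under calcium response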
TRPC4 act – TRPC4 (mouse) channel activation. Q9QUQ5. HEK293 TRPC4beta/mu-opioid, Fluo4 calcium fluorescence; hits give high values. B-score at 10 µM. 310,000 compounds, 0.49% hits. AID 2237;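 active = B-score above 5 SD of library B-scores, and initial fluorescence ratio not above library mean plus 5 SD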;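 also: positive B-score marks a calcium rise read as TRPC4 activation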
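Material: TRPC4beta and mu-opioid receptor HEK293 stable cells | Incubation: 45 min room-temperature Fluo4 loading, 110 s read | Detection: Kinetic Fluo4 calcium fluorescence | Measure: Integrated baseline-normalised fluorescence ratio, converted to per-well B score | Benchmarks: Low control buffer alone, high control maximal DAMGO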
TRPC4 inh – TRPC4 (mouse) channel inhibition. HEK293 TRPC4beta/mu-opioid, DAMGO-evoked Fluo4 calcium flux; hits give low values. B-score at 10 µM. 300,000 compounds, 0.39% hits. AID 2247;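 active = B-score over 3 SD under the library average, no early fluorescence shift, positive overall ratio signal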
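material = TRPC4beta/mu-opioid receptor HEK293 cell line | probe or stimulus = sequential submaximal and maximal DAMGO stimulation | compound dosing = one concentration per compound | measured by = Fluo4 Ca2+ flux fluorescence | evaluation = integrated fluorescence ratio relative to baseline, converted to per-well B score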
TRPC6 inhibitor – mouse TRPC6 channel inhibition. 310,000 compounds, 1.1% hits. B-score at 10 µM. Q61143. HEK293-TRPC6, membrane potential dye, ACh-evoked depolarization; hits give low values;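 active = B-score under library mean minus 3 SD, initial fluorescence not abnormally high, positive integrated signal ratio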;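 also: B-score derived from integrated fluorescence ratio over the kinetic read; more negative B-score means stronger inhibition of depolarization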
An asterisk follows results filed as active; i = inactive.

SMILES	Kir21 inh	TRPC6 act	TRPC4 PAM	TRPC4 act	TRPC4 inh	TRPC6 inhibitor
CN(Cc1ccc(C#CCCO)cc1)CC1CCCN(CCc2ccc(Cl)cc2)C1 (configuration not stated)	-9.4*	i	i	i	i	i
CCOC(=O)C1CCN(c2ccccc2CN2CCN(c3ccccc3OCC)CC2)CC1	0.55	i	i	i	i	i
CCOC(=O)c1[nH]cnc1C(=O)Nc1cccc(OC)c1	1	i	i	i	i	i
N#CCC(CNc1ncc(C(F)(F)F)cc1Cl)OC(=O)c1cccc([N+](=O)[O-])c1 (configuration not stated)	-1.3	i	i	i	i	i
O=C(NCc1ccco1)c1ccc2nc3sc4c(c3c(=O)n2c1)CCCC4	-0.11	i	i	i	-6*	i
Cc1cc(C)c(S(=O)(=O)NCc2cccs2)cc1C	-2.1	i	13*	i	i	i
CCOc1cc(N2CCOCC2)c(OCC)cc1NC(=O)Cc1cccc(OC)c1	0.37	i	i	i	i	i
Cc1cc(C)c(C)c(S(=O)(=O)NCC(=O)O)c1C	1	i	i	i	i	i
CC1(c2ccccc2)NC(=O)N(CC#N)C1=O (configuration not stated)	1.8	i	i	i	i	i
O=[N+]([O-])c1c(Nc2ccccc2O)cc(Cl)c2nonc12	-7.2*	i	i	i	i	i
N#C/C(=C\c1ccccc1)C(=O)N(c1ccccn1)C1CCCCC1	-11*	i	i	i	i	i
CCCC(=O)Nc1ccccc1NC(=O)c1ccc(OC(C)=O)cc1	-1.6	i	i	i	i	i
Cc1cc(O)c(C(C)C)cc1NS(=O)(=O)c1ccccc1	-6.8*	i	i	i	i	i
CC(Cc1ccccc1)NC(=O)CC(c1ccccc1)c1ccccc1O (configuration not stated)	-1.1	i	i	i	i	i
CCOC(=O)c1c(C)n(-c2ccc(C)cc2)c2ccc(OCC(O)CNCC3CCCO3)cc12 (configuration not stated)	-3.1	i	33*	i	i	i
N#CCCOC1(C#CCN2CCCC2)CCCCC1	-0.63	i	i	i	i	i
CCOC(=O)C1(CCOc2ccccc2)CCN(Cc2cccs2)CC1	-5*	i	i	i	-5*	i
O=C(NCc1cn2ccccc2n1)C1CCC(=O)N(Cc2ccccc2F)C1 (configuration not stated)	-0.35	i	i	i	i	i
CNCCOc1ccc(Cl)c(Cl)c1	-0.47	i	40*	75*	i	i
O=C1CN(C(=O)/C=C/c2ccco2)c2ccccc2N1	0.46	i	i	i	i	i
CCc1cc(-c2[nH]ncc2-c2ccc(OC)cc2)c(O)cc1O	-2.2	i	i	i	i	i
CN(C)C(CNC(=O)c1ccc2ccccc2n1)c1ccccc1 (configuration not stated)	-1.1	i	i	100*	i	i
c1ccc(C2(CNc3ccccn3)CCCC2)cc1	-4.4*	i	i	i	i	i
CC(C)n1nc(C(=O)Nc2nnc(SCc3c(Cl)cccc3Cl)s2)c2ccccc2c1=O	0.05	i	i	i	i	i
Cc1ccnc(NS(=O)(=O)c2ccc(CC(C)C)cc2)c1	-1.2	i	13*	i	i	i
SMILES	Kir21 inh	TRPC6 act	TRPC4 PAM	TRPC4 act	TRPC4 inh	TRPC6 inhibitor
COc1ccc(OCCCC(=O)OCC(=O)NNC(=O)c2ccc([N+](=O)[O-])cc2)cc1	0.24	i	i	i	i	i
Cc1nc2ccccc2n1S(=O)(=O)c1cc(C(=O)O)ccc1Cl	0.01	i	i	i	i	i
CC(C)=CCc1c(O)ccc2c1OC(c1ccc(O)c(O)c1)CC2=O (configuration not stated)	-7.1*	i	i	i	i	i
CCOC(=O)C1=C(CNCCc2ccc(Cl)cc2)NC(=O)NC1c1cccc([N+](=O)[O-])c1 (configuration not stated)	-1.2	i	17*	i	i	i
Cc1ccc(Nc2c(N)c(=O)oc3ccccc23)cc1	-0.87	i	31*	i	i	i
CN(CCNC(=O)c1cn(C)c2ccc(S(=O)(=O)N3CCCC3)cc2c1=O)CCc1ccccc1	0.04	i	i	i	i	i
O=C1NC(Cc2ccccc2)C(=O)N1CC(=O)N1CCCc2ccccc21 (configuration not stated)	0.94	i	i	i	i	i
C=CCc1cc(Cl)ccc1OCCNCCCOC	-0.59	i	i	i	i	i
COc1ccc2c(Cl)c(-c3nnc(SCC(N)=O)n3C)sc2c1	-0.68	i	i	i	i	i
CN1CCC(Oc2ccc(Sc3ccccc3)cc2)CC1	-7.5*	i	i	i	i	i
CC(C)n1c(SCC(N)=O)nc2c1c(=O)n(C)c(=O)n2C	-0.04	i	i	i	i	i
CN(C)CCCn1c(SCC(=O)N2c3ccccc3Sc3ccccc32)nc2ccccc2c1=O	-5.2*	i	i	i	i	i
O=C(CC(=O)c1c(F)cccc1Cl)c1ccccc1O	2.8	i	i	84*	i	i
CCOC(=O)C1CCN(C(=O)COC(=O)c2oc3ccccc3c2C)CC1	-0.28	i	i	i	i	i
CC(C)(C)c1ccc(-n2ncc3c2CCCC3NC(=O)c2cnccn2)cc1 (configuration not stated)	-0.89	i	i	i	i	i
CC(CCc1ccccc1)NC(=O)CNc1cccc([N+](=O)[O-])c1 (configuration not stated)	-4.7*	i	i	i	i	i
CC(C)Cc1cc(C(=O)Nc2cc(C(F)(F)F)ccc2Cl)no1	-0.98	i	10*	i	i	i
C=CCOC(=O)C1=C[C@H](c2ccc(C(F)(F)F)cc2)[C@@H](CCCO)[C@H](OCC)O1	0.46	i	i	i	-5*	i
CCn1c(SCC(=O)N/N=C/c2cccs2)nc2ccccc21	-4.8*	i	i	i	i	i
O=[N+]([O-])c1cc([N+](=O)[O-])c2cccnc2c1Oc1ccccc1O	-8.9*	i	i	i	i	i

From PubChem BioAssay
